Experiments:
Mycobacterium kansasii [1] = assay: In vitro activity against Mycobacterium kansasii (SWK); type: functional
Procedure, shortened: (§1)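 Broth macrodilution MIC. Cultures were grown in modified Middlebrook 7H10 broth (agar and malachite green omitted) with 10% OADC and 0.05% Tween 80, shaken at 37 °C for 3 days, then diluted in 7H10 broth to 1 Klett unit/mL. Test agents were dissolved in water or DMSO and filter-sterilised, then serially diluted 2-fold in 7H10 broth at pH 5.8. Tubes were shaken at 37 °C for 7–10 days, with a drug-free control. MIC was the lowest concentration with no visible turbidity, expressed in mmol/L.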

[2] = tested on: Mycobacterium tuberculosis; assay: In vitro activity against Mycobacterium tuberculosis (ATCC 35828); type: functional; procedure, shortened: as §1
[3] = Partition coefficient (logP); type: physicochemical; details: octanol/water
[4] = tested on: Mycobacterium tuberculosis; assay: In vitro activity against Mycobacterium tuberculosis (ATCC 35801); type: functional; procedure, shortened: as §1
[5] = tested on: Mycobacterium tuberculosis; assay: In vitro activity against Mycobacterium tuberculosis (ATCC 27294); type: functional; procedure, shortened: as §1
[6] = t1/2 (min) in equine serum; type: ADME, organism-based, Equus caballus; details: horse
Procedure, shortened: (§2)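 Ester from a 1 mg/mL stock was mixed with 5% aqueous equine serum in 0.01 M KH2PO4, pH 7.2. Aliquots were taken at 0, 5, 10, 15, 30, 60 and 120 min and quenched with an equal volume of acetonitrile, then filtered. Remaining ester was measured by isocratic reverse-phase HPLC (80% acetonitrile/20% 0.1 M sodium acetate, pH 5.0), with UV detection at 265 nm against a standard curve. Half-life is the time to 50% conversion to the acid.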

Mycobacterium avium [7] = assay: In vitro activity against Mycobacterium avium (ATCC49601); type: functional; procedure, shortened: as §1
Mycobacterium avium [8] = assay: In vitro activity against Mycobacterium avium (MAC-101); type: functional; procedure, shortened: as §1
[9] = T1/2 in equine serum; type: ADME, organism-based, Equus caballus; details: horse
Procedure, shortened: as §2, with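 “7.2.” for “7.2. Aliquots were taken at 0, 5, 10, 15, 30, 60 and 120 min and quenched with an equal volume of acetonitrile, then filtered.”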

Mycobacterium kansasii [10] = assay: in vitro activity against Mycobacterium kansasii (SWK).; type: functional
Procedure, shortened: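 M. kansasii clinical isolate SWK was grown 3 days at 37 °C with shaking in modified Middlebrook 7H10 broth with 10% OADC and 0.05% Tween 80, then diluted. It was tested in serial 2-fold dilutions in 7H10 broth at pH 5.8, shaken at 37 °C for 7–10 days, with a drug-free control. MIC was the lowest concentration giving no visible turbidity, expressed in mmol/L.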

Mycobacterium avium [11] = assay: In vitro activity against Mycobacterium avium (ATCC 49601).; type: functional; procedure, shortened: as §1
Mycobacterium avium [12] = assay: In vitro activity against Mycobacterium avium (MAC-101).; type: functional; procedure, shortened: as §1

| Compound | Log 1/MMIC (Mycobacterium kansasii [1]) | Log 1/MMIC [2] | logP [3] | Log 1/MMIC [4] | Log 1/MMIC [5] | half-life [6] [min] | Log 1/MMIC (Mycobacterium avium [7]) | Log 1/MMIC (Mycobacterium avium [8]) | half-life [9] [min] | Log 1/MMIC (Mycobacterium kansasii [10]) | Log 1/MMIC (Mycobacterium avium [11]) | Log 1/MMIC (Mycobacterium avium [12]) |
| --- | --- | --- | --- | --- | --- | --- | --- | --- | --- | --- | --- | --- |
| CCCCCCC(C)OC(=O)c1cnc(F)cn1 (stereo unspecified) | 3.928 | 1.803 | 3.23 | 1.803 | 2.104 | 6.9 | 0.599 | 0.9 |  |  |  |  |
| CCCCCCOC(=O)c1cnc(F)cn1 | 1.452 |  | 2.96 | 1.753 |  | 2.8 | 0.548 | 0.548 |  |  |  |  |
| CCCOC(=O)c1cnc(C)cn1 | 1.353 |  | 1.15 | 1.654 | 1.955 | 124 | 0.45 | 0.45 |  |  |  |  |
| CCCCCCCOC(=O)c1cnc(C)cn1 |  | 2.373 | 3.35 | 2.976 | 2.675 |  |  |  | 3.2 | 1.771 | 0.868 | 0.868 |
| CCC(C)OC(=O)c1cnccn1 (stereo unspecified) | 1.052 |  | 1.05 |  | 1.353 | 41.1 | -0.755 | -0.152 |  |  |  |  |
| COC(=O)c1cnccn1 | 0.334 |  |  | 0.936 | 1.237 | 470 | -0.268 | -0.268 |  |  |  |  |
| COC(=O)c1cnc(I)cn1 |  | 1.218 | 0.91 | 1.218 | 1.218 |  |  |  | 200 | 1.519 | 0.013 | 0.013 |
| CCCCCCCCC(C)OC(=O)c1cnc(Cl)cn1 (stereo unspecified) |  | 3.998 | 4.75 | 2.776 | 3.697 |  |  |  | 23.7 | 3.378 | 0.97 | 0.97 |
| COC(=O)c1cnc(C)cn1 | 0.677 | 0.978 | 0.15 | 1.279 | 0.978 | 1200 | -0.226 | -0.226 |  |  |  |  |
| O=C(OCc1ccccc1)c1cnccn1 | 2.331 | 2.03 | 1.49 |  |  | 4.3 | 0.525 | 0.525 |  |  |  |  |
| CCCCCCCCCOC(=O)c1cnc(Cl)cn1 |  | 3.977 | 4.98 | 2.455 | 3.977 |  |  |  | 2.3 | 3.358 | 1.25 | 0.949 |
| COC(=O)c1cnc(F)cn1 | 1.29 |  | 0.27 |  | 1.591 | 222 | 0.387 | 0.387 |  |  |  |  |
| CC(C)COC(=O)c1cnccn1 | 1.052 | 1.654 | 1.07 | 1.654 | 1.955 | 207 | -0.152 | -0.152 |  |  |  |  |
| CCCCCC(CC)OC(=O)c1cnc(C)cn1 (stereo unspecified) | 1.796 | 1.495 | 3.72 | 2.7 | 1.194 | 1 | 0.592 | 0.592 |  |  |  |  |
| COC(=O)c1cnc(OC)cn1 | 0.42 |  | 0.74 |  |  | 300 | -0.183 | -0.183 |  |  |  |  |
